In PubChem BioAssay AID624400 (The Scripps Research Institute Molecular Screening Center, 2012) one finds inhibition data, which are given here for three compounds.

Broadly, the inhibition is the percentage by which the read-out fell short of the control.

This assay deals with aryl hydrocarbon receptor (Cavia porcellus). Nature of the assay: AHR ligand binders displacing [3H]TCDD, late-stage follow-up, counter-screen for AHR activator project, cell lysate, guinea pig liver cytosol, radiometric, set 2 (AID 624400). The note with it: [3H]TCDD binding, hydroxyapatite, at 10 µM, active compounds read high. A digest of the protocol:
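Also added: 2 nM [3H]TCDD; material: guinea pig hepatic cytosol with AHR; controls: TCDF (200 nM) for nonspecific binding; doses: single nominal dose of 10 µM, 2% DMSO; incubation: 1 h binding incubation at room temperature; repeats: triplicate measurements per compound; technique: scintillation counting of hydroxyapatite-bound [3H]TCDD after Tween 80 buffer washes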
For orientation: A counterscreen serves to expose hits that act by an unwanted route or on another target.

With `Cc1ccc(-c2cc(-c3ccc(F)cc3)n[nH]2)c(O)c1`, the inhibition is 19.8%. For the compound `Cc1ccc(-c2cc(-c3cccc(F)c3)n[nH]2)c(O)c1`, the inhibition was 34.8%.

Take `Cc1ccc(-c2cc(-c3ccc(Cl)cc3)n[nH]2)c(O)c1`: the inhibition was 61.7%.
